According to ChEMBL document CHEMBL1147933, “Conformationally restricted homotryptamines 3. Indole tetrahydropyridines and cyclohexenylamines as selective serotonin reuptake inhibitors” (Bioorg Med Chem Lett, 2007):
Activity calls are given as the source filed them. The rule behind the calls is not given here.

What was measured:
[1] = target: T1, Sodium-dependent dopamine transporter (Homo sapiens, UniProt Q01959); test: Inhibition of human DAT at 1 uM
[2] = target: T2, Sodium-dependent serotonin transporter (Homo sapiens, UniProt P31645); test: Displacement of [3H]citalopram from human SERT expressed in HEK293 cells; assay type: cell-based
In short: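 Membrane homogenates from HEK-293 cells stably expressing human SERT, incubated 1 h at 25 °C with 2 nM [3H]citalopram (85 Ci/mmol) and increasing test concentrations. Non-specific binding defined with 10 µM fluoxetine. Specific binding plotted against −log drug concentration, and the midpoint of the displacement curve was taken as IC50.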

[3] = target: T3, Sodium-dependent noradrenaline transporter (Homo sapiens, UniProt P23975); test: Inhibition of human NET at 1 uM
[4] = target: T3, Sodium-dependent noradrenaline transporter; test: Displacement of [125I]Nisoxetine from human NET expressed in HEK293 cells; assay type: cell-based
In short: (§1)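 Membrane homogenates from HEK-293 cell lines stably transfected with the human transporter, incubated with 125I ligands: [125I]RTI-55 for SERT (260 pM) and DAT (125 pM), and custom [125I]nisoxetine for NET (300 pM). Reactions run in 384-well format and filter-harvested. IC50 taken from a 20-point concentration curve in a single experiment.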

[5] = target: T2, Sodium-dependent serotonin transporter; test: Displacement of [125I]RTI-55 from human SERT expressed in HEK293 cells; assay type: cell-based; in short: as §1
[6] = target: T1, Sodium-dependent dopamine transporter; test: Displacement of [125I]RTI-55 from human DAT expressed in HEK293 cells; assay type: cell-based; in short: as §1
[7] = system: Rattus norvegicus; test: Increase in fluoxetine-induced serotonin concentration in rat frontal cortex by microdialysis at 1 mg/kg, ip; assay type: functional, organism-based; design: dose 1 mg/kg
[8] = system: Rattus norvegicus; test: Increase in fluoxetine-induced serotonin concentration in rat frontal cortex by microdialysis at 10 mg/kg, po; assay type: functional, organism-based; design: dose 10 mg/kg

T2 sequence (P31645 whole entry): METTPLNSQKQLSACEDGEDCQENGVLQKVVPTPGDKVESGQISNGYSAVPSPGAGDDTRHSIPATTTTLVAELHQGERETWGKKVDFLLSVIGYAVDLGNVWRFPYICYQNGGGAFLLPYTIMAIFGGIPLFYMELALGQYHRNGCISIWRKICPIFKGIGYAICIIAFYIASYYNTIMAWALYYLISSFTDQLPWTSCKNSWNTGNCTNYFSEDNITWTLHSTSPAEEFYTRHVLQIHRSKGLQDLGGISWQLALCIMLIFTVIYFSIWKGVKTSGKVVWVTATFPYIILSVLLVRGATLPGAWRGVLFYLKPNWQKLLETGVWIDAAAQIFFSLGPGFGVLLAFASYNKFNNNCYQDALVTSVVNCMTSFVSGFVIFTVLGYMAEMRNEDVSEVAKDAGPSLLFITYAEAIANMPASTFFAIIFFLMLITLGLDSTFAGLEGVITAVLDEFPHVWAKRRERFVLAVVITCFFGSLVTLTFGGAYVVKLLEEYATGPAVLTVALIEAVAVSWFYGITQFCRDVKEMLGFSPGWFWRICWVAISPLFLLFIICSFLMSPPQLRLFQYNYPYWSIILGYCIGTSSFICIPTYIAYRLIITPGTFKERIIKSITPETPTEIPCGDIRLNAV
T1 sequence (Q01959 whole entry): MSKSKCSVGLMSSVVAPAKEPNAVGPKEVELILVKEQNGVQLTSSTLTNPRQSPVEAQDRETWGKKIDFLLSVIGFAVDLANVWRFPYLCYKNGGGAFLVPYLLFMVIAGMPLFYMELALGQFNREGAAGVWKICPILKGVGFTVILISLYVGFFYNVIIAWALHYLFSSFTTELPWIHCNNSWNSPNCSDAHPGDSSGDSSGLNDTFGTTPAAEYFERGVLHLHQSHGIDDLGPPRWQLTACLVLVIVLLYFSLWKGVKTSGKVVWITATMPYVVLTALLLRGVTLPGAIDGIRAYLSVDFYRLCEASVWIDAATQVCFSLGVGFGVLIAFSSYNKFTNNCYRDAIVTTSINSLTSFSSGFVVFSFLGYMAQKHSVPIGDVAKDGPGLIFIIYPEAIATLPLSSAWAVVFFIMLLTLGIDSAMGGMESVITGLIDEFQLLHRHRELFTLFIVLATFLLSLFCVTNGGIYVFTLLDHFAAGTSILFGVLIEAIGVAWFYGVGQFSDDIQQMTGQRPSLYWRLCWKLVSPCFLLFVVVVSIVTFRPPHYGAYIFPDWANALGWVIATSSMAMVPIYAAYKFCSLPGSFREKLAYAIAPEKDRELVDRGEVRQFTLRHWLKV
T3 sequence (P23975 whole entry): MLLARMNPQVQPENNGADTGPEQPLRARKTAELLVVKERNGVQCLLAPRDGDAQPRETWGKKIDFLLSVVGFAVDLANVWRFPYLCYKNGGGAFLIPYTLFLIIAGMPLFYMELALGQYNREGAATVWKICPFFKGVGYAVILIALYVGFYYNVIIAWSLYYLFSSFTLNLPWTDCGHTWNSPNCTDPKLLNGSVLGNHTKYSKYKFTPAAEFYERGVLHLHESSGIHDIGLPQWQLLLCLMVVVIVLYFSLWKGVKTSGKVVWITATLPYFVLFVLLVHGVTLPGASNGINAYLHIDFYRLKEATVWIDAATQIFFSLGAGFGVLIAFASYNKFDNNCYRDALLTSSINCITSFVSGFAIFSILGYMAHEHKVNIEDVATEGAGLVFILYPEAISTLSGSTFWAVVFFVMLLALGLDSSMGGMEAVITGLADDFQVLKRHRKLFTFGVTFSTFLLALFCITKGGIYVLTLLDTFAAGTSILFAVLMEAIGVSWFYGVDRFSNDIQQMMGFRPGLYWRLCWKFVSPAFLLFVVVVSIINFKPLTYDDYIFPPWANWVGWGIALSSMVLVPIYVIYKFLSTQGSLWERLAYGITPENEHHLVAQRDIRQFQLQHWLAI

## CN(C)C1CC=C(c2c[nH]c3ccc(Br)cc23)CC1 (stereo not given)
[1]
  inhibition: 95%
[2]
  IC50: 0.0053 µM
[3]
  inhibition: 99%

## CN1CC=C(c2c[nH]c3ccc(C#N)cc23)CC1
[1]
  inhibition: 56%
[2]
  IC50: 0.019 µM
[3]
  inhibition: 15%

## COc1ccc2[nH]cc(C3=CCN(C)CC3)c2c1
[2]
  IC50: 0.73 µM

## CN(C)C1CC=C(c2c[nH]c3ccc([N+](=O)[O-])cc23)CC1 (stereo not given)
[1]
  inhibition: 74%
[2]
  IC50: 0.001 µM
[3]
  inhibition: 81%

## CN(C)C1CC=C(c2c[nH]c3ccc(F)cc23)CC1 (stereo not given)
[1]
  inhibition: 23%
[2]
  IC50: 0.014 µM
[3]
  inhibition: 35%

## CN1CC=C(c2c[nH]c3ccc(Cl)cc23)CC1
[2]
  IC50: 0.24 µM

## CN(C)[C@@H]1CC=C(c2c[nH]c3ccc(C#N)cc23)CC1
[2]
  IC50: 0.0011 µM
[4]
  IC50: 0.037 µM
[5]
  IC50: 0.00056 µM
[6]
  IC50: 0.08 µM

## CN(C)C1CC=C(c2c[nH]c3ccc(C#N)cc23)CC1 (stereo not given)
[1]
  inhibition: 71%
[7]
  Activity: Active
[8]
  Activity: Active
[2]
  IC50: 0.0016 µM
[4]
  IC50: 0.057 µM
[3]
  inhibition: 90%
[5]
  IC50: 0.00034 µM
[6]
  IC50: 0.097 µM

## CN(C)[C@H]1CC=C(c2c[nH]c3ccc(C#N)cc23)CC1
[2]
  IC50: 0.00072 µM
[4]
  IC50: 0.39 µM
[5]
  IC50: 0.0004 µM
[6]
  IC50: 0.29 µM

## CN1CC=C(c2c[nH]c3ccccc23)CC1
[2]
  IC50: 0.69 µM

## Cc1ccc2[nH]cc(C3=CCN(C)CC3)c2c1
[2]
  IC50: 0.91 µM

## Cc1ccc2[nH]cc(C3=CCC(N(C)C)CC3)c2c1 (stereo not given)
[2]
  IC50: 0.77 µM

## CN1CC=C(c2c[nH]c3ccc(F)cc23)CC1
[2]
  IC50: 0.16 µM

## CN(C)C1CC=C(c2c[nH]c3ccc(Cl)cc23)CC1 (stereo not given)
[1]
  inhibition: 16%
[2]
  IC50: 0.019 µM
[3]
  inhibition: 34%

## COc1ccc2[nH]cc(C3=CCC(N(C)C)CC3)c2c1 (stereo not given)
[2]
  IC50: 0.15 µM

## CN(C)C1CC=C(c2c[nH]c3ccccc23)CC1 (stereo not given)
[1]
  inhibition: 67%
[2]
  IC50: 0.0031 µM
[3]
  inhibition: 70%

## CN1CC=C(c2c[nH]c3ccc([N+](=O)[O-])cc23)CC1
[1]
  inhibition: 73%
[2]
  IC50: 0.04 µM
[3]
  inhibition: 27%

## CN1CC=C(c2c[nH]c3ccc(Br)cc23)CC1
[2]
  IC50: 0.21 µM
